The sample as a whole holds a higher share of hits than the screen did.
IDH1 R132H inh – inhibitors of IDH1 R132H reductase, primary screen, biochemical, plate reader, single point; Isocitrate dehydrogenase [NADP] cytoplasmic (Homo sapiens), O75874; diaphorase/resazurin fluorescence, 60 min; inhibition, % at 10 µM; 0.18% of 70,000 active; in the data active = inhibition above about 34%; inconclusive = no clear call, values can overlap the other calls; inactive = below about 11%;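 also: 0% = DMSO and 100% = no enzyme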
KDM4C inh – inhibitors of GASC-1 (KDM4C) histone demethylase, primary screen, biochemical, single concentration HTS; Lysine-specific demethylase 4C (Homo sapiens), Q9H3R0; GST-KDM4C 2-372, H3K9me3 peptide, LANCE TR-FRET; inhibition, % at 12.5 µM; 0.15% of 96,000 active;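 active = mean replicate inhibition above about 25%, with at least 55% of replicates also reaching it, limit read from the data, passing the limit was not always enough; inconclusive = only one of those two conditions met; inactive = neither condition met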
Target sequence (Q9H3R0 2-372 limits assumed): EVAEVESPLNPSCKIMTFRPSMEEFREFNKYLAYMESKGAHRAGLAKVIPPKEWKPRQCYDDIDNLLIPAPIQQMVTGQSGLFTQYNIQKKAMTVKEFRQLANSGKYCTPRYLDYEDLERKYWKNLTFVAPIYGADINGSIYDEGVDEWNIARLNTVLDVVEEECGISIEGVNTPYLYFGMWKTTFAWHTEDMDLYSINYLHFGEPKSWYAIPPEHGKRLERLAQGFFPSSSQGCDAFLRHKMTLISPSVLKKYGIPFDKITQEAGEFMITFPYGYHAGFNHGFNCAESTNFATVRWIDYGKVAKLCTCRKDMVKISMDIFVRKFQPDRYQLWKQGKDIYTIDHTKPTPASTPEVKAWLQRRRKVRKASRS
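Material: GST-tagged GASC-1 (JMJD2C) catalytic fragment, aa 2-372 / Quantity: enzyme final amount 10 nM / Medium: HEPES buffer, pH 7.5, plus ascorbate / Doses: one test concentration per compound / Incubation: 30 min reaction, 60 min detection, RT / Measured by: LANCE TR-FRET / Read-out: inhibition from TR-FRET ratio decrease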
T cruzi growth-1 – T. cruzi intracellular proliferation inhibitors, primary screen, cell-based, beta-gal Tulahuen parasites, NIH3T3 host, luminescence; T. cruzi beta-gal in NIH3T3, GalScreen luminescence, 90 h; inhibition, % at 8.34 µM; 5.9% of 77,000 active;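 active = mean inhibition above about 93%, with at least 55% of replicates each passing it, limit read from the data, passing the limit was not always enough; inconclusive = only one of those two conditions holds; inactive = neither condition holds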
T cruzi growth-2 – T. cruzi intracellular proliferation inhibitors, confirmation, cell-based, NIH3T3 host, beta-gal parasite, luminescence, cherry-pick | T. cruzi beta-gal in NIH3T3, GalScreen luminescence, 90 h | inhibition, % at 8.35 µM | 72% of 5,600 active | shares compounds with T cruzi growth-1 | AID 651739, 2012;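 active = mean replicate inhibition above about 95% and at least 55% of replicates individually reaching it, limit read from the data; inconclusive = only one of the two criteria is met; inactive = neither criterion is met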
T cruzi growth-3 – inhibitors of intracellular T. cruzi replication, confirmation, NIH3T3 host cells, beta-gal parasites, cherry-pick, set 2; shares compounds with T cruzi growth-1; T. cruzi beta-gal in NIH3T3, GalScreen luminescence, 90 h; inhibition, % at 2.09 µM; 21% of 5,600 active;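 active = mean inhibition above about 95%, with at least 55% of replicates also reaching it, limit read from the data; inconclusive = meets just one of the two conditions; inactive = meets neither condition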;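 also: plate controls were neutral control median for no effect and positive control median for full effect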
3T3 cytotox – cytotoxicity in mouse NIH/3T3 fibroblasts, confirmation, cytotoxicity control for T. cruzi proliferation inhibitor project, cell-based, cherry-pick, single point; 14% of 5,600 active; AID 651742, 2012; cytotoxicity (signal decrease), % at 8.35 µM; NIH/3T3 viability, CellTiter-Glo ATP luminescence, 90 h; shares compounds with T cruzi growth-1;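 active = mean signal decrease across replicates above about 35% based on untreated-well scatter, with enough replicates individually passing, limit read from the data; inconclusive = no rule stated though some were filed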;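 also: 0% = median of neutral control wells and 100% = median of positive control wells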
3T3 cytotox 2 – NIH/3T3 fibroblast cytotoxicity, confirmation, cytotoxicity control, cell-based, cherry-pick, single point, set 2 | shares compounds with T cruzi growth-1 | 56% of 5,600 active | NIH/3T3 viability, CellTiter-Glo ATP luminescence, 90 h | AID 651744, 2012 | inhibition, % at 24.9 µM;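 active = mean loss of cell viability signal at or above a set limit, and enough replicates individually reaching it; inconclusive = meets only the mean limit or only the replicate share; inactive = meets neither condition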;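 also: 0% = median of neutral control wells and 100% = median of positive control wells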
An asterisk follows results filed as active; u = inconclusive; x = not tested or not shown.

SMILES	IDH1 R132H inh	KDM4C inh	T cruzi growth-1	T cruzi growth-2	T cruzi growth-3	3T3 cytotox	3T3 cytotox 2
Cc1n[nH]c(C)c1S(=O)(=O)N1CCC2(CC1)OCCO2	2	x	x	x	x	x	x
N#C[C@@H]1[C@@H](c2ccccc2)[C@@H](CO)N1C(=O)c1cccnc1	x	0	22	x	x	x	x
CCC(C)C(O)C(C)(O)/C=C/C1=CC2=C(Cl)C(=O)C(C)(O)C(O)C2CO1 (centres undefined)	0	x	x	x	x	x	x
Cc1scc(C(=O)Nc2cccc(Cn3cccn3)c2)c1-c1ccccc1	-1	x	x	x	x	x	x
C[C@@H]1CN([C@H](C)CO)S(=O)(=O)c2ccc(C3=CCCCC3)cc2O[C@@H]1CN(C)C(=O)Cc1ccncc1	-8	-1	94	x	x	x	x
C[C@@H]1CCCCO[C@@H](CN(C)CC2CCCCC2)[C@@H](C)CN([C@@H](C)CO)C(=O)c2cc(NS(=O)(=O)c3ccc(Cl)cc3)ccc2O1	x	-2	64	x	x	x	x
C[C@@H]1CN([C@@H](C)CO)C(=O)c2cc(NC(=O)Nc3cccc4ccccc34)ccc2O[C@@H]1CN(C)Cc1ccccc1	0	2	66	x	x	x	x
CC(C)C#Cc1ccc2c(c1)O[C@H](CN(C)C(=O)c1ccncc1)[C@H](C)CN([C@H](C)CO)S2(=O)=O	x	0	39	x	x	x	x
CCCC#Cc1ccc2c(c1)O[C@H](CN(C)C(=O)C1CC1)[C@@H](C)CN([C@H](C)CO)S2(=O)=O	x	-1	72	x	x	x	x
C[C@H]1CCCCO[C@H](CN(C)C(=O)Nc2ccc(C(F)(F)F)cc2)[C@@H](C)CN([C@@H](C)CO)C(=O)c2cc(NC(=O)Nc3cccc4ccccc34)ccc2O1	x	-2	103*	109*	109*	14	24
CN(C(=O)c1ccn[nH]1)C1CC(C)(C)N(C)C(C)(C)C1	1	x	x	x	x	x	x
COc1ccccc1C#Cc1ccc([C@@H]2[C@H]3CN(C(=O)C4CCC4)CCCCN3[C@H]2CO)cc1	x	14	97*	102*	94	56*	105*
COc1cccc(NC(=O)N(C)C[C@H]2Oc3cc(-c4ccccc4OC)ccc3S(=O)(=O)N([C@H](C)CO)C[C@H]2C)c1	x	-4	x	x	x	x	x
C[C@@H]1CCCCO[C@H](CN(C)Cc2ccc(Cl)c(Cl)c2)[C@@H](C)CN([C@H](C)CO)C(=O)c2cc(NC(=O)Nc3ccc(F)cc3)ccc2O1	-1	-1	102*	u	108*	21	8
O=C(CN1CCOCC1)N1CCCCN2[C@@H](CO)[C@@H](c3ccc(-c4ccccc4)cc3)[C@@H]2C1	x	-1	91*	75	-15	-5	12
CN1c2ccc(-c3cccc(C#N)c3)cc2[C@@H]2[C@@H](CCN2S(=O)(=O)c2ccc(F)cc2)[C@@H]1CO	x	-4	105*	94	78	45*	22
CC(C)(O)C#Cc1ccc([C@@H]2[C@H](CO)N3CCCCN(C(=O)c4ccc(F)cc4)C[C@@H]23)cc1	x	1	19	x	x	x	x
C[C@H]1CCCCO[C@@H](CN(C)C(=O)Nc2ccc(C(F)(F)F)cc2)[C@@H](C)CN([C@@H](C)CO)C(=O)c2cc(N(C)C)ccc2O1	1	-2	u	103*	50	-8	20
Cc1cccc(-c2ccc([C@H]3[C@@H](CO)N4CCCCN(C(=O)c5ccc6c(c5)OCO6)C[C@@H]34)cc2)c1	x	-1	u	111*	99*	u	90*
COc1ccc(OC)c(S(=O)(=O)N2CCC(C(=O)Nc3ccc4c(c3)OCCO4)CC2)c1	0	x	x	x	x	x	x
C[C@@H]1CN([C@H](C)CO)C(=O)c2cc(C3=CCCC3)cnc2O[C@@H]1CN(C)C(=O)Nc1ccc(C(F)(F)F)cc1	x	0	111*	107*	84	u	104*
C[C@@H]1CN([C@@H](C)CO)C(=O)c2cc(NC(=O)Nc3ccc(F)cc3)ccc2O[C@@H](C)CCCCO[C@@H]1CN(C)S(=O)(=O)c1ccccc1	-1	-1	103*	70	-13	7	10
CCOC(=O)C1=C(C)Nc2ncnn2C1c1ccco1 (centres undefined)	0	x	x	x	x	x	x
C[C@@H]1CCCCO[C@@H](CN(C)S(=O)(=O)c2ccc(Cl)cc2)[C@@H](C)CN([C@@H](C)CO)C(=O)c2cc(NC(=O)C3CCCCC3)ccc2O1	-1	-1	108*	108*	90	6	u
COc1ccc(NC(=O)N2CCCCN3[C@H](C2)[C@H](c2ccc(C#Cc4ccccn4)cc2)[C@@H]3CO)cc1	x	0	84	x	x	x	x
SMILES	IDH1 R132H inh	KDM4C inh	T cruzi growth-1	T cruzi growth-2	T cruzi growth-3	3T3 cytotox	3T3 cytotox 2
O=C(CSc1nc2sc3c(c2c(=O)n1Cc1ccccc1)CCCCC3)c1ccccc1	0	x	x	x	x	x	x
COc1ccc(CN(C)C[C@H]2OCCCC[C@@H](C)Oc3ccc(NS(=O)(=O)c4ccc(F)cc4)cc3C(=O)N([C@H](C)CO)C[C@@H]2C)cc1	2	1	3	x	x	x	x
C[C@H]1CN([C@@H](C)CO)S(=O)(=O)c2ccc(C#CC3CCCCC3)cc2O[C@@H]1CN(C)C(=O)Cc1ccncc1	4	1	83	x	x	x	x
O=C(c1ccc2c(c1)OCO2)N1CCCCN2[C@H](CO)[C@H](c3ccc(-c4ccccc4)cc3)[C@H]2C1	x	0	61	x	x	x	x
COc1ccc([N+](=O)[O-])cc1CNCCO	1	x	x	x	x	x	x
CC(C)CC#Cc1ccc([C@@H]2[C@@H](CO)N3CCCCN(S(=O)(=O)c4ccc(F)cc4)C[C@H]23)cc1	x	-2	55	x	x	x	x
Cc1noc(C)c1S(=O)(=O)Nc1cccc2c1O[C@H](CN(C)Cc1ccc(-c3ccccc3)cc1)[C@H](C)CN([C@@H](C)CO)C2=O	0	-1	100*	91	61	14	11
COc1ccccc1S(=O)(=O)N(C)C[C@H]1Oc2cc(C#CCC(C)C)ccc2S(=O)(=O)N([C@H](C)CO)C[C@@H]1C	-1	-1	79	x	x	x	x
COc1ccc(CN2C(=O)C(O)(CC(=O)c3ccc(C)s3)c3ccccc32)cc1OC (centres undefined)	0	x	x	x	x	x	x
CCn1c(SCC(=O)c2ccc(OC)cc2)nnc1-c1cc2cccc(OC)c2o1	0	x	x	x	x	x	x
C/C=C/c1ccc([C@@H]2[C@@H](C#N)N(c3ncc(CC)s3)[C@@H]2CO)cc1	x	2	u	101*	107*	19	38*
COC(=O)c1cc(O)cc(OC)c1Oc1c(Cl)c(C)c(Cl)c(O)c1C(=O)O	-1	x	x	x	x	x	x
CC(C)CC#Cc1ccc2c(c1)O[C@@H](CN(C)C(=O)c1cccnc1)[C@H](C)CN([C@H](C)CO)S2(=O)=O	15	-2	75	x	x	x	x
COc1ccc(S(=O)(=O)N(C)C[C@@H]2Oc3ccc(NC(=O)Cn4cnnn4)cc3C(=O)N([C@@H](C)CO)C[C@H]2C)cc1	1	-2	-15	x	x	x	x
CC(C)NC(=O)Nc1ccc2c(c1)C(=O)N([C@@H](C)CO)C[C@@H](C)[C@H](CN(C)C(=O)Nc1ccc(C(F)(F)F)cc1)OCCCC[C@@H](C)O2	x	-2	102*	102*	9	14	7
CS(=O)(=O)N1CCCCN2[C@H](CO)[C@H](c3ccc(C4=CCCC4)cc3)[C@@H]2C1	x	-1	51	x	x	x	x
CCC(=O)N(CC1CCC1)C[C@H]1[C@H](c2ccccc2)[C@@H](CO)N1C(C)=O	x	0	73	x	x	x	x
Cc1c(Cl)cccc1NC(=O)CN(c1ccc2c(c1)OCCO2)S(C)(=O)=O	0	x	x	x	x	x	x
